Data reported in ChEMBL document CHEMBL2440016, “Targeting the human parasite Leishmania donovani: discovery of a new promising anti-infectious pharmacophore in 3-nitroimidazo[1,2-a]pyridine series” (Bioorg Med Chem, 2013).

Assays:
[1] = Cytotoxicity against mouse J774.1 cells after 72 hrs by MTT assay; type: cell-based; conditions: J774.1 cells
Outline: (§1)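 Cells plated in RPMI with 10% FCS, L-glutamine and penicillin/streptomycin, 24 h at 37 °C, 6% CO2. Compound dilutions then added for 72 h. MTT 0.5 mg/mL in PBS for 2 h, formazan dissolved in DMSO, A570 with 630 nm reference. Viability taken as % of untreated control. Doxorubicin served as positive control. CC50 from the dose-response curve.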

[2] = Cytotoxicity against human HepG2 cells after 72 hrs by MTT assay; type: cell-based; conditions: HepG2 cells; outline: as §1
Leishmania donovani = assay: Antimicrobial activity against Leishmania donovani MHOM/IN/00/DEVI promastigotes after 72 hrs by MTT assay; type: functional, organism-based; conditions: Leishmania donovani, MHOM/IN/00/DEVI, 72 h; read-out: IC50
Outline: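 Log-phase promastigotes in Schneider's medium with 20% FCS, 2 mM L-glutamine and penicillin/streptomycin, at 10⁶ parasites/mL. Compound dilutions run in duplicate, final DMSO <0.5%, 72 h at 27 °C. MTT 0.5 mg/mL for 6 h at 27 °C, formazan dissolved in DMSO, A570.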

[3] = Selectivity index, ratio of CC50 for human HepG2 cells to IC50 for Leishmania donovani MHOM/IN/00/DEVI; type: functional
Outline: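 SI = HepG2 CC50 / L. donovani IC50.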

[4] = Selectivity index, ratio of CC50 for mouse J774.1 cells to IC50 for Leishmania donovani MHOM/IN/00/DEVI; type: functional

SMILES	CC50 at 72 h [1] [µM]	CC50 at 72 h [2] [µM]	IC50 (Leishmania donovani) [µM]	Ratio CC50/IC50 [3]	Ratio CC50/IC50 [4]
Cc1ccc(S(=O)(=O)Cc2nc3ccc(Br)cn3c2[N+](=O)[O-])cc1	44.3	5.9	44.1	0.13	1
O=[N+]([O-])c1c(CS(=O)(=O)c2ccc(Cl)cc2)nc2ccc(I)cn12	43.6	> 50	29.1	>1.7	1.5
O=[N+]([O-])c1c(CS(=O)(=O)c2ccc(F)cc2)nc2ccc(Br)cn12	> 92.8	> 100	> 50	–	–
O=[N+]([O-])c1c(CS(=O)(=O)c2ccc(I)cc2)nc2ccc(Br)cn12	16.2	20.3	> 50	<0.4	<0.3
COc1cccc2c1C(=O)c1c(O)c3c(c(O)c1C2=O)C[C@@](O)(C(=O)CO)C[C@@H]3O[C@H]1C[C@H](N)[C@H](O)[C@H](C)O1 [DOXORUBICIN]	0.02	–	–	–	–
ClCc1cn2ccccc2n1	> 100	> 100	> 50	–	–
O=[N+]([O-])c1c(CCl)nc2ccc(Br)cn12	4.9	15.6	9.6	1.6	0.5
O=[N+]([O-])c1c(CS(=O)(=O)c2ccccc2)nc2ccccn12	> 100	> 62.5	> 50	–	–
Cc1ccc(S(=O)(=O)Cc2cn3cc(Cl)ccc3n2)cc1	33.3	68.3	33.5	2	0.9
Cc1ccc(S(=O)(=O)Cc2nc3ccc(I)cn3c2[N+](=O)[O-])cc1	34.8	> 50	39.2	>1.3	0.9
O=[N+]([O-])c1c(CS(=O)(=O)c2ccc(-c3ccccc3)cc2)nc2ccc(Br)cn12	54.4	> 100	> 50	–	<1.1
O=S(=O)(Cc1cn2cc(I)ccc2n1)c1ccc(Cl)cc1	44.2	39.1	> 50	<0.8	<0.8
CS(=O)(=O)Cc1nc2ccc(Br)cn2c1[N+](=O)[O-]	> 100	> 100	> 50	–	–
Cc1ccccc1-c1ccc2nc(CS(=O)(=O)c3ccccc3)c([N+](=O)[O-])n2c1	5	> 9.4	> 10	–	<0.5
Cc1nc2ccccn2c1[N+](=O)[O-]	> 100	> 100	> 50	–	–
Cc1ccc(S(=O)(=O)Cc2nc3ccc(Cl)cn3c2[N+](=O)[O-])cc1	> 94	> 100	> 50	–	–
O=[N+]([O-])c1c(CSc2ccccc2)nc2ccc(Br)cn12	> 6	0.53	> 10	<0.05	–
COc1ccc(S(=O)(=O)Cc2nc3ccc(Br)cn3c2[N+](=O)[O-])cc1	> 92.5	> 100	> 50	–	–
O=S(=O)(Cc1cn2ccccc2n1)c1ccccc1	> 100	> 100	> 50	–	–
O=[N+]([O-])c1c(CS(=O)(=O)c2ccc(C(F)(F)F)cc2)nc2ccc(Br)cn12	> 25	31.7	> 50	<0.6	–
ClCc1cn2cc(Br)ccc2n1	68.4	> 100	> 50	–	<1.4
c1ccn2ccnc2c1	> 100	> 100	> 50	–	–
Cc1ccc(S(=O)(=O)Cc2cn3cc(I)ccc3n2)cc1	25	> 12.5	> 50	–	<0.5
O=[N+]([O-])c1cnc2ccccn12	> 100	> 100	> 50	–	–
